Compound activity (PubChem BioAssay)
Sampled rows, rich in hits. Any-hit rate of the full collection: about 5.8%.
GASC1 inh – inhibitors of GASC-1 (KDM4C) histone demethylase, primary screen, biochemical, single concentration HTS | Lysine-specific demethylase 4C (Homo sapiens), Q9H3R0 | GST-KDM4C 2-372, H3K9me3 peptide, LANCE TR-FRET | inhibition, % at 12.5 µM | 96,000 tested, 0.15% active | AID 720574, 2013;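 active = mean replicate inhibition above about 25%, with at least 55% of replicates also reaching it, limit read from the data, passing the limit was not always enough; inconclusive = only one of those two conditions met; inactive = neither condition met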
Target sequence (Q9H3R0 2-372 limits assumed): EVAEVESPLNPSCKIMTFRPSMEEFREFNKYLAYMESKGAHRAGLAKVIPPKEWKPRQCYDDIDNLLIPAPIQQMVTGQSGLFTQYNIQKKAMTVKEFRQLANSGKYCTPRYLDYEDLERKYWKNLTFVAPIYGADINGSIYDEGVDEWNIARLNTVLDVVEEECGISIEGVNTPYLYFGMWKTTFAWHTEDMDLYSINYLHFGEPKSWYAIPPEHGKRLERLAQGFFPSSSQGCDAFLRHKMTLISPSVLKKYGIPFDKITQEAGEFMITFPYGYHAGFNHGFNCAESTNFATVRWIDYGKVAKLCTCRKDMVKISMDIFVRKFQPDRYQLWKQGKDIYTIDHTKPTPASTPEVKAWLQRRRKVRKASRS
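Material: GST-tagged GASC-1 (JMJD2C) catalytic fragment, aa 2-372. Input: enzyme final amount 10 nM. Medium: HEPES buffer, pH 7.5, plus ascorbate. Reagent: H3K9me3 peptide substrate, Fe(II), 2-oxoglutarate. Doses: single dose. Times: reaction 30 min RT, detection step 1 h RT. Measured by: LANCE TR-FRET. Evaluation: Fall in 671/618 emission ratio as inhibition.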
IDH1 mut inh – inhibitors of IDH1 R132H reductase, primary screen, biochemical, plate reader, single point | diaphorase/resazurin fluorescence, 60 min | inhibition, % at 10 µM | AID 624101, 2012 | Isocitrate dehydrogenase [NADP] cytoplasmic (Homo sapiens), O75874 | 70,000 tested, 0.18% active; in the data active = inhibition above about 34%; inconclusive = no clear call, values can overlap the other calls; inactive = below about 11%;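 also: 0% = DMSO and 100% = no enzyme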
Pf Dd2 growth – P. falciparum Dd2 growth inhibitors, primary screen, SYBR Green fluorescence, single dose replicates. 72 h; hits give low values. activity change, % at 10 µM. 94,000 tested, 2.3% active. AID 1159554, 2015; in the data active = activity change below about -80%; inconclusive = no clear call, values can overlap the other calls
T cruzi growth-1 – T. cruzi intracellular proliferation inhibitors, primary screen, cell-based, beta-gal Tulahuen parasites, NIH3T3 host, luminescence | inhibition, % at 8.34 µM | 77,000 tested, 5.9% active | T. cruzi beta-gal in NIH3T3, GalScreen luminescence, 90 h;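 active = mean inhibition above about 93%, with at least 55% of replicates each passing it, limit read from the data, passing the limit was not always enough; inconclusive = only one of those two conditions holds; inactive = neither condition holds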
T cruzi growth-2 – T. cruzi intracellular proliferation inhibitors, confirmation, cell-based, NIH3T3 host, beta-gal parasite, luminescence, cherry-pick | shares compounds with T cruzi growth-1 | T. cruzi beta-gal in NIH3T3, GalScreen luminescence, 90 h | inhibition, % at 8.35 µM | 5,600 tested, 72% active | AID 651739, 2012;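 active = mean replicate inhibition above about 95% and at least 55% of replicates individually reaching it, limit read from the data; inconclusive = only one of the two criteria is met; inactive = neither criterion is met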
T cruzi growth-3 – inhibitors of intracellular T. cruzi replication, confirmation, NIH3T3 host cells, beta-gal parasites, cherry-pick, set 2. 5,600 tested, 21% active. inhibition, % at 2.09 µM. AID 651740, 2012. T. cruzi beta-gal in NIH3T3, GalScreen luminescence, 90 h. shares compounds with T cruzi growth-1;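 active = mean inhibition above about 95%, with at least 55% of replicates also reaching it, limit read from the data; inconclusive = meets just one of the two conditions; inactive = meets neither condition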;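 also: plate controls were neutral control median for no effect and positive control median for full effect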
NIH3T3 tox – cytotoxicity in mouse NIH/3T3 fibroblasts, confirmation, cytotoxicity control for T. cruzi proliferation inhibitor project, cell-based, cherry-pick, single point. shares compounds with T cruzi growth-1. 5,600 tested, 14% active. cytotoxicity (signal decrease), % at 8.35 µM. AID 651742, 2012. NIH/3T3 viability, CellTiter-Glo ATP luminescence, 90 h;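 active = mean signal decrease across replicates above about 35% based on untreated-well scatter, with enough replicates individually passing, limit read from the data; inconclusive = no rule stated though some were filed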;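 also: 0% = median of neutral control wells and 100% = median of positive control wells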
NIH3T3 tox 2 – NIH/3T3 fibroblast cytotoxicity, confirmation, cytotoxicity control, cell-based, cherry-pick, single point, set 2. shares compounds with T cruzi growth-1. NIH/3T3 viability, CellTiter-Glo ATP luminescence, 90 h. inhibition, % at 24.9 µM. 5,600 tested, 56% active. AID 651744, 2012;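 active = mean loss of cell viability signal at or above a set limit, and enough replicates individually reaching it; inconclusive = meets only the mean limit or only the replicate share; inactive = meets neither condition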;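 also: 0% = median of neutral control wells and 100% = median of positive control wells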
* hit, by the source's call; ? = inconclusive; . = not tested or not shown.

SMILES	GASC1 inh	IDH1 mut inh	Pf Dd2 growth	T cruzi growth-1	T cruzi growth-2	T cruzi growth-3	NIH3T3 tox	NIH3T3 tox 2
O=C(NC[C@H]1N[C@H](CO)[C@@H]1c1ccc(C2=CCCCC2)cc1)c1ccc(F)cc1	-0.3	.	-10.0	96.2*	99.7*	50.6	-1.4	106.5*
C[C@H](CO)N1C[C@H](C)[C@H](CN(C)Cc2ccc(C(F)(F)F)cc2)Oc2ccc(NC(=O)Cc3cn(C)c4ccccc34)cc2CC1=O	-3.6	-1.1	-33.7	100.7*	106.8*	19.0	19.7	?
COc1ccc(CN(C)C[C@@H]2OCCCC[C@H](C)Oc3ccc(NC(=O)Nc4ccc(F)cc4)cc3C(=O)N([C@H](C)CO)C[C@@H]2C)cc1	-0.4	-0.2	-20.1	64.5	.	.	.	.
C[C@@H]1CCCCO[C@@H](CN(C)C(=O)NC2CCCCC2)[C@H](C)CN([C@H](C)CO)C(=O)c2cc(NC(=O)Nc3ccc4c(c3)OCO4)ccc2O1	1.8	.	-16.4	104.7*	104.7*	74.3	-0.8	-33.0
C[C@@H]1CN([C@@H](C)CO)C(=O)c2cc(C#CCc3ccccc3)cnc2O[C@H]1CN(C)Cc1cccc(F)c1	2.5	-1.3	-57.1	96.6*	110.6*	93.5	-7.4	104.5*
COc1ccccc1C#Cc1ccc([C@H]2[C@@H](CO)N3CCCCN(C(=O)C4CC4)C[C@H]23)cc1	.	.	-25.1	107.8*	105.5*	103.1*	21.9	104.6*
CN(C)C(=O)[C@H]1[C@H](CO)[C@H]2Cn3c(ccc(-c4ccccc4)c3=O)[C@@H]1N2CC1CCCC1	0.2	.	-0.5	?	84.9	25.7	4.9	?
COc1ccc(NC(=O)Nc2ccc3c(c2)C(=O)N([C@H](C)CO)C[C@@H](C)[C@@H](CN(C)S(=O)(=O)c2ccc(C)cc2)OCCCC[C@H](C)O3)cc1	1.3	.	-75.1	-79.5	.	.	.	.
COc1ccc(S(=O)(=O)N(C)C[C@@H]2OCCCC[C@H](C)Oc3ccc(NC(=O)Nc4ccccc4)cc3C(=O)N([C@@H](C)CO)C[C@@H]2C)cc1	-0.9	0.3	-85.6*	?	105.3*	72.0	6.5	25.3
O=C(NCC[C@@H]1CC[C@H](NC(=O)c2ccncc2)[C@H](CO)O1)Nc1ccc(Cl)cc1	-1.7	0.1	12.5	101.2*	96.8*	40.7	-2.7	-5.5
C[C@@H]1CN([C@@H](C)CO)C(=O)c2cccc(NC(=O)c3ccncc3)c2O[C@H]1CN(C)Cc1ccc(-c2ccccc2)cc1	2.7	.	-28.5	105.2*	82.5	81.6	31.3	55.4*
Cc1cc(C(=O)Nc2cccc3c2O[C@H](CN(C)Cc2ccc(C(F)(F)F)cc2)[C@H](C)CN([C@H](C)CO)C3=O)n(C)n1	-0.6	.	-42.0	18.1	.	.	.	.
O=C(C[C@@H]1CC[C@@H]2[C@H](COC[C@@H](O)CN2S(=O)(=O)c2ccccc2)O1)NCc1ccc(-c2ccccc2)cc1	-8.2	.	-90.5*	105.3*	105.1*	42.7	-1.2	13.3
Cc1ccc(S(=O)(=O)N(C)C[C@@H]2Oc3ncc(C#CCN(C)C)cc3C(=O)N([C@H](C)CO)C[C@@H]2C)cc1	0.9	-0.3	5.4	13.6	.	.	.	.
CC(C)CC#Cc1cnc2c(c1)C(=O)N([C@@H](C)CO)C[C@@H](C)[C@@H](CN(C)S(=O)(=O)c1ccccc1)O2	-2.2	-0.1	-26.5	60.0	.	.	.	.
C[C@@H]1CCCCO[C@@H](CN(C)C(=O)Nc2ccc3c(c2)OCO3)[C@H](C)CN([C@@H](C)CO)C(=O)c2cc(NS(=O)(=O)c3ccccc3)ccc2O1	0.6	.	-1.2	50.0	.	.	.	.
Nc1cccc(S(=O)(=O)NCc2ccco2)c1	.	0.0	.	.	.	.	.	.
C/C=C/c1ccc2c(c1)O[C@H](CN(C)Cc1ccccc1F)[C@H](C)CN([C@@H](C)CO)S2(=O)=O	0.7	0.0	4.9	119.8*	110.8*	78.3	35.9*	104.7*
CN(C)c1ccc2c(c1)[C@@H]1C[C@H](CC(=O)NCc3ccc(-c4ccccc4)cc3)O[C@@H](CO)[C@@H]1O2	6.1	-4.8	-57.7	52.3	.	.	.	.
CCCC#Cc1ccc([C@H]2[C@@H](C#N)N(C(=O)C3CC3)[C@@H]2CO)cc1	-1.2	.	-26.1	?	102.7*	86.4	-28.8	15.4
C[C@@H]1CN([C@@H](C)CO)C(=O)c2cc(NC(=O)NC3CCCCC3)ccc2O[C@@H](C)CCCCO[C@H]1CN(C)S(=O)(=O)c1ccc(F)cc1	1.3	2.0	-54.6	?	48.5	7.7	6.3	3.8
O=C(Nc1ccc(F)cc1)N1CCCCN2[C@@H](CO)[C@@H](c3ccc(C#Cc4ccccc4)cc3)[C@@H]2C1	-4.1	.	-77.8	120.6*	108.0*	114.8*	117.7*	105.0*
CC1(C)CC(NC(=O)CC(c2ccc(F)cc2)c2ccco2)CCO1 (stereo unspecified)	.	2.4	.	.	.	.	.	.
O=S(=O)(c1ccccc1)N1CCCCN2[C@@H](CO)[C@H](c3ccc(-c4ccccc4F)cc3)[C@@H]2C1	-1.3	.	4.9	105.0*	104.0*	73.9	31.4	105.9*
Cc1ccc(S(=O)(=O)N(C)C[C@H]2Oc3c(cccc3N(C)C)C(=O)N([C@H](C)CO)C[C@H]2C)cc1	-0.1	0.1	13.1	-21.0	.	.	.	.
COc1ccc(-c2nn(-c3ccccc3)cc2C2NC(=O)NC(C)=C2C(=O)OCc2ccccc2)cc1 (stereo unspecified)	.	0.3	.	.	.	.	.	.
C[C@@H]1CCCCO[C@@H](CN(C)Cc2ccc(C(F)(F)F)cc2)[C@@H](C)CN([C@@H](C)CO)C(=O)c2cc(NS(=O)(=O)c3ccc(Cl)cc3)ccc2O1	-0.8	.	-33.2	97.1*	87.3	112.6*	27.7	102.5*
C[C@@H]1CN([C@H](C)CO)C(=O)c2cc(NC(=O)Cc3ccccc3)ccc2O[C@@H](C)CCCCO[C@H]1CN(C)S(=O)(=O)c1ccc(Cl)cc1	0.5	.	-81.9*	95.8*	107.2*	77.3	17.2	13.6
CN1C(=O)c2cc(NC(=O)Cc3cccs3)ccc2OC[C@@H]2O[C@H](CC(=O)N[C@H]3CCN(Cc4ccccc4)C3)CC[C@@H]21	-1.3	.	.	94.4	.	.	.	.
C/C=C/c1ccc2c(c1)O[C@H](CN(C)C(=O)c1ccc3c(c1)OCO3)[C@H](C)CN([C@H](C)CO)S2(=O)=O	-0.6	2.6	-11.1	51.8	.	.	.	.
